This note sets out measurements from ChEMBL document CHEMBL4371094, “Secondary Metabolites from the Fungus Dictyosporium sp. and Their MALT1 Inhibitory Activities” (J Nat Prod, 2019).

The source made the active and inactive calls. No cut-off for these calls is given here.

One experiment deals with T1, Mucosa-associated lymphoid tissue lymphoma translocation protein 1 (Homo sapiens) (UniProt Q9UDY8).
T1 sequence (whole entry): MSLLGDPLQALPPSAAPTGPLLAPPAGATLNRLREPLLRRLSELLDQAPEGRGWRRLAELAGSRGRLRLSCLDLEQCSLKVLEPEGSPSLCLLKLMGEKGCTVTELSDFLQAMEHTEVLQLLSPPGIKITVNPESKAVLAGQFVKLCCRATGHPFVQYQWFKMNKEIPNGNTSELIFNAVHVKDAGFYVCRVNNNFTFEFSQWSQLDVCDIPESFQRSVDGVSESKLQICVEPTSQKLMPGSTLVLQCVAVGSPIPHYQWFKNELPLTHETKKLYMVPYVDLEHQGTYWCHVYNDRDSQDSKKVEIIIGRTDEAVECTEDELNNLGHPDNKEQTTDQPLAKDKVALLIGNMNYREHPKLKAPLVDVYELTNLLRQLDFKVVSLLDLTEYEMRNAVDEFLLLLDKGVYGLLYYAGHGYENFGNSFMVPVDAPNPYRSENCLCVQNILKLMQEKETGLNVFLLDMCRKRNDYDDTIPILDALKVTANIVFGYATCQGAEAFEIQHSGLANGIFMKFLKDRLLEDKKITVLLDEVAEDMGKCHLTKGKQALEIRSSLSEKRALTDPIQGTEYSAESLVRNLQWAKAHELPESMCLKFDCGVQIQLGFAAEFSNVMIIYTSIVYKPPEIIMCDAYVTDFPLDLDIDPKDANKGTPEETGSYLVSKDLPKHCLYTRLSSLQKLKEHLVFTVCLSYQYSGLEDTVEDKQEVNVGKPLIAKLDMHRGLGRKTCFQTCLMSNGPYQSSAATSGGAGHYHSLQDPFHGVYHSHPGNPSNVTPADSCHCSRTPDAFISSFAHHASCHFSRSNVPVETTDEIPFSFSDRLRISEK
Nature of the experiment: Inhibition of full-length human GST-tagged MALT1 isoform A (824 residues) expressed in Escherichia coli at >100 uM in presence of AMC after 1 hr by fluorescence assay.
In the case of `COC(=O)C1=CC=COc2oc3cc(C)cc(O)c3c(=O)c21`, the inhibition entry is “Active”. Still for that read-out and setting: the entry for `COC(=O)C1=CC(C)=COc2oc3cccc(O)c3c(=O)c21` is “Active”.

Another experiment deals with T1, Mucosa-associated lymphoid tissue lymphoma translocation protein 1 (Homo sapiens). Nature of the experiment: Inhibition of full-length human GST-tagged MALT1 isoform A (824 residues) expressed in Escherichia coli at 100 uM using Ac-LRSR-MCA as substrate after 1 hr by fluorescence assay.
In the case of `COC(=O)c1cc(O)cc2oc3cc(C)cc(O)c3c(=O)c12`, the inhibition result was “inactive”. Same read-out and setting: in the case of `Cc1cc(CO)c2c(=O)c3c(O)cccc3oc2c1` it was “inactive”. In the case of `COc1cc2c(c(O)c1[C@H](C)O)C(=O)CC[C@@H]2O`, the inhibition result was “inactive”.

With `COC(=O)c1cc(C)c(O)c2oc3cccc(O)c3c(=O)c12`, the inhibition entry was “inactive”. Still for that read-out and setting: the entry for `COc1c(C)cc(O)c2c1[C@H](O)[C@]1(C(=O)C(CC=C(C)C)=CC[C@H]1O)C2=O` is “inactive”; for `CCc1c(OC)cc2c(c1O)C(=O)CC[C@@H]2O` it is “inactive”; for `CCc1c(OC)cc2c(c1O)C(=O)CC[C@@]21C[C@@H](O)C(=O)O1` it is “inactive”. Same read-out and setting: in the case of `COC(=O)c1cccc2oc3cc(C)cc(O)c3c(=O)c12` it was “inactive”.

For `Cc1cc([C@@H]2C[C@H](O)C(=O)O2)c2c(=O)c3c(O)cccc3oc2c1`, the inhibition entry was “inactive”.

In a further experiment the target is T2, Mucosa-associated lymphoid tissue lymphoma translocation protein 1 (Homo sapiens, UniProt Q9UDY8).
T2 sequence (Q9UDY8 whole entry): T1 sequence (whole entry)
The experiment in a line: Inhibition of full-length human GST-tagged MALT1 isoform A (824 residues) expressed in Escherichia coli using Ac-LRSR-MCA as substrate after 1 hr by fluorescence assay. The method, boiled down:
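Recombinant MALT1-GST, 25 nM final, in buffer of 50 mM Tris HCl pH 7.5, 0.05% CHAPS, 1 mM DTT, 0.1 mM EGTA, 0.8 M sodium citrate. Started by adding 150 μM Ac-LRSR-MCA with compound (0−250 μM). 37 °C for 1 h, quenched with equal volume 0.2% SDS, AMC fluorescence read at ex 342/em 441 nm in quadruplicate. Prequenched background subtracted, normalized to vehicle control.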
As for `CC(C)[C@H](NC(=O)OCc1ccccc1)C(=O)N[C@@H](CCCNC(=N)N)C(=O)N1CCC[C@H]1C(=O)N[C@@H](CCCNC(=N)N)C(=O)CF`, the 50% inhibitory concentration (IC50) (in general, the midpoint of a concentration-inhibition curve) was 0.016 µM.

For the molecule `COC(=O)C1=CC=COc2oc3cc(C)cc(O)c3c(=O)c21`, 50.9 µM corresponded to half-maximal inhibition (IC50).

For the molecule `COC(=O)C1=CC(C)=COc2oc3cccc(O)c3c(=O)c21`, the concentration for half-maximal inhibition (IC50) turned out to be 32.1 µM.
